Measured values taken from ChEMBL document CHEMBL1138470, “Discovery and characterization of the N-phenyl-N'-naphthylurea class of p38 kinase inhibitors” (Bioorg Med Chem Lett, 2009).
Active and inactive are the calls of the source. No cut-off for these calls is given here.

How the values were obtained:
[1] = biological target: Epidermal growth factor receptor (Homo sapiens, UniProt P00533); assay: Inhibition of EGFR
[2] = biological target: Cyclin-dependent kinase 1 (Homo sapiens) (UniProt P06493); assay: Inhibition of CDK1 at => 3 ug/mL
[3] = biological target: 3-phosphoinositide-dependent protein kinase 1 (Homo sapiens) (UniProt O15530); assay: Inhibition of PDK1 at => 3 ug/mL
[4] = biological target: Dual specificity tyrosine-phosphorylation-regulated kinase 1A (Homo sapiens) (UniProt Q13627); assay: Inhibition of DYRK1A at => 3 ug/mL
[5] = Inhibition of FGFR
[6] = Inhibition of IKK at => 3 ug/mL
[7] = biological target: Ribosomal protein S6 kinase beta-1 (Homo sapiens) (UniProt P23443); assay: Inhibition of S6K1 at => 3 ug/mL
[8] = Inhibition of ERK at => 3 ug/mL
[9] = biological target: Tyrosine-protein kinase SYK (Homo sapiens) (UniProt P43405); assay: Inhibition of SYK at => 3 ug/mL
[10] = biological target: Glycogen synthase kinase-3 beta (Homo sapiens) (UniProt P49841); assay: Inhibition of GSK3-beta at => 3 ug/mL
[11] = biological target: MAP kinase-activated protein kinase 2 (Homo sapiens) (UniProt P49137); assay: Inhibition of MAPKAPK2 at => […] ug/mL
THP-1 = assay: Inhibition of LPS-induced TNFalpha production in human THP1 cells; type: functional, cell-based
In short: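 LPS-stimulated TNFα release from THP-1 cells; IC50 values are means of 2–4 experiments, SD for n > 2 typically ±50% of the value.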

[12] = biological target: RAC-alpha serine/threonine-protein kinase (Homo sapiens, UniProt P31749); assay: Inhibition of PKBalpha/Akt1
[13] = Inhibition of pp60src
[14] = biological target: Mitogen-activated protein kinase 9 (Homo sapiens, UniProt P45984); assay: Inhibition of JNK2alpha2 by exchange curve binding kinetic analysis
[15] = biological target: Dual specificity mitogen-activated protein kinase kinase 1 (Homo sapiens) (UniProt Q02750); assay: Inhibition of MKK1 at => 3 ug/mL
Blood = assay: Inhibition of LPS-induced TNFalpha production in human whole blood; type: functional, tissue-based
In short: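 LPS-stimulated TNFα production in whole blood from human donors; IC50 reported as geometric mean of 4–12 donor experiments, SD typically ±50% of the value.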

[16] = biological target: Tyrosine-protein kinase ABL1 (Homo sapiens, UniProt P00519); assay: Inhibition of Abl
[17] = biological target: Ribosomal protein S6 kinase alpha-3 (Homo sapiens) (UniProt P51812); assay: Inhibition of MAPKAPK1B at => […] ug/mL
[18] = biological target: Hepatocyte growth factor receptor (Homo sapiens) (UniProt P08581); assay: Inhibition of HGFR at => 3 ug/mL
Mus musculus = assay: Inhibition of LPS-induced endotoxemia in mouse assessed as inhibition of TNFalpha production at 3 mg/kg, po; type: functional
In short: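 Mouse LPS-induced endotoxemia model; compound given orally at 3 mg/kg, and TNFα production is measured and expressed as percent inhibition.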

[19] = biological target: Serine/threonine-protein kinase Sgk1 (Homo sapiens) (UniProt O00141); assay: Inhibition of SGK at => 3 ug/mL
[20] = Inhibition of CK2 at => 3 ug/mL
[21] = biological target: Tyrosine-protein kinase CSK (Homo sapiens) (UniProt P41240); assay: Inhibition of CSK at 3 uM
[22] = Inhibition of PHK1 at => 3 ug/mL
[23] = biological target: Tyrosine-protein kinase Lyn (Homo sapiens, UniProt P07948); assay: Inhibition of Lyn
[24] = biological target: Tyrosine-protein kinase BTK (Homo sapiens) (UniProt Q06187); assay: Inhibition of BTK at => 3 ug/mL
[25] = biological target: Insulin-like growth factor 1 receptor (Homo sapiens) (UniProt P08069); assay: Inhibition of IGF1R at => 3 ug/mL
[26] = Inhibition of PI3K at => 3 ug/mL
[27] = biological target: Insulin receptor (Homo sapiens) (UniProt P06213); assay: Inhibition of IR at => 3 ug/mL
[28] = biological target: Focal adhesion kinase 1 (Homo sapiens) (UniProt Q05397); assay: Inhibition of PTK2 at => 3 ug/mL
Ephrin type-A receptor 3 = Ephrin type-A receptor 3 (Homo sapiens, UniProt P29320); assay: Inhibition of HEK
[29] = biological target: RAF proto-oncogene serine/threonine-protein kinase (Homo sapiens, UniProt P04049); assay: Inhibition of craf
[30] = Inhibition of VEGFR
[31] = biological target: Protein kinase C alpha type (Homo sapiens) (UniProt P17252); assay: Inhibition of PKCalpha at => 3 ug/mL
Ephrin type-A receptor 2 = Ephrin type-A receptor 2 (Homo sapiens, UniProt P29317); assay: Inhibition of ECK
[32] = biological target: Mitogen-activated protein kinase 8 (Homo sapiens) (UniProt P45983); assay: Inhibition of […] at => 3 ug/mL
[33] = biological target: Serine/threonine-protein kinase B-raf (Homo sapiens, UniProt P15056); assay: Inhibition of bRaf
[34] = biological target: Rho-associated protein kinase 2 (Homo sapiens) (UniProt O75116); assay: Inhibition of ROCK2 at => 3 ug/mL
[35] = Inhibition of PKA at => […] ug/mL
[36] = biological target: Tyrosine-protein kinase JAK3 (Homo sapiens) (UniProt P52333); assay: Inhibition of JAK3 at => 3 ug/mL
[37] = biological target: Tyrosine-protein kinase Lck (Homo sapiens) (UniProt P06239); assay: Inhibition of LCK at => 3 ug/mL
[38] = biological target: MAP kinase-activated protein kinase 5 (Homo sapiens) (UniProt Q8IW41); assay: Inhibition of PRAK at => 3 ug/mL
[39] = biological target: Casein kinase I isoform alpha (Homo sapiens) (UniProt P48729); assay: Inhibition of CK1 at => 3 ug/mL
[40] = biological target: T1, Mitogen-activated protein kinase 14 (Homo sapiens, UniProt Q16539)
[41] = biological target: Ribosomal protein S6 kinase alpha-3 (Homo sapiens) (UniProt P51812); assay: Inhibition of RSK2 at => 3 ug/mL
[42] = biological target: Tyrosine-protein kinase TXK (Homo sapiens) (UniProt P42681); assay: Inhibition of TXK at => 3 ug/mL
[43] = biological target: Mitogen-activated protein kinase kinase kinase 14 (Homo sapiens) (UniProt Q99558); assay: Inhibition of NIK at => 3 ug/mL
[44] = biological target: T1, Mitogen-activated protein kinase 14; assay: Binding affinity to p38alpha by exchange curve binding kinetic analysis
[45] = Aqueous solubility at pH 7.4; type: physicochemical
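Throughout, for Tm: thermal denaturation measurement of the p38alpha–inhibitor complex, reporting its melting point as a readout of binding.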

T1 sequence (Q16539 whole entry): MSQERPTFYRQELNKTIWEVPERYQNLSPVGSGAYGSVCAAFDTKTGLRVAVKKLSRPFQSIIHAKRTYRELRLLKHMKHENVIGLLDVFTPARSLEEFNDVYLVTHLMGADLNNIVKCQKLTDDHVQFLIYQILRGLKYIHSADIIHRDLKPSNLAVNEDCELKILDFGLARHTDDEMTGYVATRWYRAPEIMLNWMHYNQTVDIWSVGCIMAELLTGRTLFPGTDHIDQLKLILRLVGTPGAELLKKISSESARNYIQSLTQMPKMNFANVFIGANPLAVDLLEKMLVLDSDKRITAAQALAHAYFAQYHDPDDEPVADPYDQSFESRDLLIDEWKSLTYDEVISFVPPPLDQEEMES
Ribosomal protein S6 kinase alpha-3 (Homo sapiens), sequence (P51812 whole entry): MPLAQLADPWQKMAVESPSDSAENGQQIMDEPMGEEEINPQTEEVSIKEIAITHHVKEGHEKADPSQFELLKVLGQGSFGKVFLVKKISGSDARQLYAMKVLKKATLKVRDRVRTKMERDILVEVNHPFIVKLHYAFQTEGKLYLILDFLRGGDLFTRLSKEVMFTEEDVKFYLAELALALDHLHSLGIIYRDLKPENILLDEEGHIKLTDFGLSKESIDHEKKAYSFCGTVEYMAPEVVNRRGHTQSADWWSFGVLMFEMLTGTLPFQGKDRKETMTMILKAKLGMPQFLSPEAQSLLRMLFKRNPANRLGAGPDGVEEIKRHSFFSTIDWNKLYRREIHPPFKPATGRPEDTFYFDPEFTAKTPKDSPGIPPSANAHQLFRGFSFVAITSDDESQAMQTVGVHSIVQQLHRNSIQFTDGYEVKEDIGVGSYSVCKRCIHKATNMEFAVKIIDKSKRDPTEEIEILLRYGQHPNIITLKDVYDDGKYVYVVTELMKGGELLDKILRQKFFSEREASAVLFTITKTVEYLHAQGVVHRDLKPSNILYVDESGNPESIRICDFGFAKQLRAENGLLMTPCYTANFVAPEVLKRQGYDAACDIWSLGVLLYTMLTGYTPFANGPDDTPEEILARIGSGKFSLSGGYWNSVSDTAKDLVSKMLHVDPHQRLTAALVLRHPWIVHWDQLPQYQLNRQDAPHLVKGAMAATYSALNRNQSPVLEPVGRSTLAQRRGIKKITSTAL
Mitogen-activated protein kinase kinase kinase 14 (Homo sapiens), sequence (Q99558 whole entry, looked up): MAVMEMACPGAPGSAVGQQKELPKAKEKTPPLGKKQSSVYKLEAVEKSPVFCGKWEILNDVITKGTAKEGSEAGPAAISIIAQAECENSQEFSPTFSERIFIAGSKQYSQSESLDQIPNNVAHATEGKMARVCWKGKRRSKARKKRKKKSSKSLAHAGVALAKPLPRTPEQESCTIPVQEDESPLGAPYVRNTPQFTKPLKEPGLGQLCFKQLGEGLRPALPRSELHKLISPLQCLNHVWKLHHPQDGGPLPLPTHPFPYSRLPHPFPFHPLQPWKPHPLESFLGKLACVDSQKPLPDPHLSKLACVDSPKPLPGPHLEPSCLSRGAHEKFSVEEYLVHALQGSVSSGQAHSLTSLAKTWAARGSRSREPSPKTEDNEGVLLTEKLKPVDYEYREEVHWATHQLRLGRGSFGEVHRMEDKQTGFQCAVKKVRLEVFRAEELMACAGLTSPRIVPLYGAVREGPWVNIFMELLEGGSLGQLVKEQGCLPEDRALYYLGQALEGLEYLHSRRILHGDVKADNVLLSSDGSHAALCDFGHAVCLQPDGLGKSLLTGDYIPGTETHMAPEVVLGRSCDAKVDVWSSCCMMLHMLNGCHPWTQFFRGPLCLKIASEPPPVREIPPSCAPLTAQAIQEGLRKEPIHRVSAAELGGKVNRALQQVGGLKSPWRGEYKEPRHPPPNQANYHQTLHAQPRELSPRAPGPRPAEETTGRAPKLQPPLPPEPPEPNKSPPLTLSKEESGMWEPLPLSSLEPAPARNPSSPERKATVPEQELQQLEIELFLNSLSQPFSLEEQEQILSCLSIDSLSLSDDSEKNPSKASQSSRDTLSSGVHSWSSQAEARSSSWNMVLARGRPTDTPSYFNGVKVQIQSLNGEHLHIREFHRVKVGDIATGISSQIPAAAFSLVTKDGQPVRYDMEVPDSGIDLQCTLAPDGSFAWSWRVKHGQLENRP
Mitogen-activated protein kinase 9, sequence (P45984 whole entry): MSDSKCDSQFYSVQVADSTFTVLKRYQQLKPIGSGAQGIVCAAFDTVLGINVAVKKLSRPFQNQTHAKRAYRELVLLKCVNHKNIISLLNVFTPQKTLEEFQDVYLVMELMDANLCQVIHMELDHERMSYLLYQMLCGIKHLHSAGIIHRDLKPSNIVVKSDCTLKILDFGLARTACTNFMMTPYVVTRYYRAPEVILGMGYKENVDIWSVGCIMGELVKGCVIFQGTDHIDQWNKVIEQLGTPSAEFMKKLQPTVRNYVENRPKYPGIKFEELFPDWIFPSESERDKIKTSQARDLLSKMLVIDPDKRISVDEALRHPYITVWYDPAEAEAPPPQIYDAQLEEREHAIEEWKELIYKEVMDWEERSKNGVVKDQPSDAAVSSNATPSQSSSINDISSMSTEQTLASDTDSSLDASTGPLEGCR
RAF proto-oncogene serine/threonine-protein kinase, sequence (P04049 whole entry): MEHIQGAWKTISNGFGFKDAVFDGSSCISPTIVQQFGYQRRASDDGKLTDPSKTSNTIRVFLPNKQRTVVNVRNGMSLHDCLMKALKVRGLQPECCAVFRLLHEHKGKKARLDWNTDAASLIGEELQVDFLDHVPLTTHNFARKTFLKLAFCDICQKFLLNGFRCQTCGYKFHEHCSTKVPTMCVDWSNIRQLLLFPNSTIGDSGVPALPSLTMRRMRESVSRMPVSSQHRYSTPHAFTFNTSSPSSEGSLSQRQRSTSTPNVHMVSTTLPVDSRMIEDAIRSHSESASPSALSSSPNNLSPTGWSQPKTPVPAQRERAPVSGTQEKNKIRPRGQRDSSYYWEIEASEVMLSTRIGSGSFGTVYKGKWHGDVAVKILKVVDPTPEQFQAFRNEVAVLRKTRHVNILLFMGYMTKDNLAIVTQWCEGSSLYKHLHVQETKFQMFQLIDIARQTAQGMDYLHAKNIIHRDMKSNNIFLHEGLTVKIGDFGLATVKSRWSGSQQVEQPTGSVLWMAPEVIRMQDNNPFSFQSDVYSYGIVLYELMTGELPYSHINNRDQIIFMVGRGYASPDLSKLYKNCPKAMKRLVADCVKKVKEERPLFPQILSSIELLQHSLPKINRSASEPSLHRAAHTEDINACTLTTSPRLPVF
Hepatocyte growth factor receptor (Homo sapiens), sequence (P08581 whole entry): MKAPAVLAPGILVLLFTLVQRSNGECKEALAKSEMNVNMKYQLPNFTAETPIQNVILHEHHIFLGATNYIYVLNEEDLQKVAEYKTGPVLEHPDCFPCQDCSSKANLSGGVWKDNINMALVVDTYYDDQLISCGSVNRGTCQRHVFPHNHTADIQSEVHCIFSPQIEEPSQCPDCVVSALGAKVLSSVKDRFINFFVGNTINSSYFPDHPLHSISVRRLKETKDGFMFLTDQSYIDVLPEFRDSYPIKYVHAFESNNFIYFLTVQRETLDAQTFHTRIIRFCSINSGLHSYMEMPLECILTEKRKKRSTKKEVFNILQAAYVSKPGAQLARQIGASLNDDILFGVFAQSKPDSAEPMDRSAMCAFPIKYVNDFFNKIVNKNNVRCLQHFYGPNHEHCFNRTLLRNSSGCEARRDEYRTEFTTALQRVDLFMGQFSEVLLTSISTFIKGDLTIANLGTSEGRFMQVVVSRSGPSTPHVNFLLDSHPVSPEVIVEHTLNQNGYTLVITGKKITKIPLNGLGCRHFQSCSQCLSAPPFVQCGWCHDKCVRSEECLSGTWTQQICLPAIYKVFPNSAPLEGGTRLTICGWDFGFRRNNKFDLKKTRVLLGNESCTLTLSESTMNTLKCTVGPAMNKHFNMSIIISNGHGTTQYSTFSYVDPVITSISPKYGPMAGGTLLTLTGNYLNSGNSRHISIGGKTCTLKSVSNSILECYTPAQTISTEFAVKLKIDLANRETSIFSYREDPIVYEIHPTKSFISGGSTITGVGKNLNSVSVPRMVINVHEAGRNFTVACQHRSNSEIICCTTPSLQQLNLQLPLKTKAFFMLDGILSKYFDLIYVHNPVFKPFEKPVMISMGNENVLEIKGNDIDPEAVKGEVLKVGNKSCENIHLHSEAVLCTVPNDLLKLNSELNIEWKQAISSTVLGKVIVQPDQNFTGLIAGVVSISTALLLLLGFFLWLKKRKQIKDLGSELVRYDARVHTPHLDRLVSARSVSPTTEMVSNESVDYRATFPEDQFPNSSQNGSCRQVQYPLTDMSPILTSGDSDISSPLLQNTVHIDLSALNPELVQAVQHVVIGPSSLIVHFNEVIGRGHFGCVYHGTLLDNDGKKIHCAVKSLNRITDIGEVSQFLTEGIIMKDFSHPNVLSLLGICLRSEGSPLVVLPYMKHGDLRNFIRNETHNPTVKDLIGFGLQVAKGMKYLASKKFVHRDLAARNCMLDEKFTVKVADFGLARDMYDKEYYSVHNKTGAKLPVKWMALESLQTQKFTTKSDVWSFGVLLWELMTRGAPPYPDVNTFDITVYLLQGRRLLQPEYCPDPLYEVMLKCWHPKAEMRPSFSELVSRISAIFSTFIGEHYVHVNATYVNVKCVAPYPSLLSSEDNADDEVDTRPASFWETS
Dual specificity mitogen-activated protein kinase kinase 1 (Homo sapiens), sequence (Q02750 whole entry): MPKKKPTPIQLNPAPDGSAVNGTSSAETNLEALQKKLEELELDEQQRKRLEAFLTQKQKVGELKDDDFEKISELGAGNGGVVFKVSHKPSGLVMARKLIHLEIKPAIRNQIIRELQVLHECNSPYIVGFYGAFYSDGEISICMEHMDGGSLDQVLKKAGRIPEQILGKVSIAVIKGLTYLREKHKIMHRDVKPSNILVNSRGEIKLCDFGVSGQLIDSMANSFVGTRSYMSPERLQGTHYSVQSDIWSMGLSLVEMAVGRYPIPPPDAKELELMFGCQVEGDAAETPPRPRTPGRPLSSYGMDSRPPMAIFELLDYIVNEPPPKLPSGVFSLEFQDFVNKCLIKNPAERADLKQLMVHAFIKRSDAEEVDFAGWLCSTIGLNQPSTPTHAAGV

## COc1c(NC(=O)Nc2ccc(-c3ccc(CN4CCOCC4)nc3)c3ccccc23)cc(C(C)(C)C)cc1NS(C)(=O)=O
[1]
  IC50: 5.4 µM
[2]
  Activity: inactive
[3]
  Activity: inactive
[4]
  Activity: inactive
[5]
  IC50: 7.7 µM
[6]
  Activity: inactive
[7]
  Activity: inactive
[8]
  Activity: inactive
[9]
  Activity: inactive
[10]
  Activity: inactive
[11]
  Activity: inactive
THP-1
  IC50: 0.01 µM
[12]
  IC50: 6.4 µM
[13]
  IC50: 8.2 µM
[14]
  IC50: 0.003 µM
[15]
  Activity: inactive
Blood
  IC50: 0.046 µM
[16]
  IC50: 0.48 µM
[17]
  Activity: inactive
[18]
  Activity: inactive
Mus musculus
  inhibition in vivo at 3 mg/kg: 57%
[19]
  Activity: inactive
[20]
  Activity: inactive
[21]
  inhibition: 62%
[22]
  Activity: inactive
[23]
  IC50: 2.4 µM
[24]
  Activity: inactive
[25]
  Activity: inactive
[26]
  Activity: inactive
[27]
  Activity: inactive
[28]
  Activity: inactive
Ephrin type-A receptor 3
  IC50: 3.2 µM
[29]
  IC50: 0.88 µM
[30]
  IC50: 3 µM
[31]
  Activity: inactive
Ephrin type-A receptor 2
  IC50: 5.2 µM
[32]
  Activity: inactive
[33]
  IC50: 7.2 µM
[34]
  Activity: inactive
[35]
  Activity: inactive
[36]
  Activity: inactive
[37]
  Activity: inactive
[38]
  Activity: inactive
[39]
  Activity: inactive
[40]
  Tm: 63.3 °C
[41]
  Activity: inactive
[42]
  Activity: inactive
[43]
  Activity: inactive

## COc1ccc(C(C)(C)C)cc1NC(=O)Nc1ccc(-c2ccc(CN3CCOCC3)nc2)c2ccccc12
THP-1
  IC50: 0.0055 µM
Blood
  IC50: 0.14 µM
[44]
  Kd: 0.0018 µM
[40]
  Tm: 57.9 °C
[45]
  solubility: < 0.5 µg/mL
